Source: PubChem (The Scripps Research Institute Molecular Screening Center)
OXTR ag: human OXTR agonists, primary screen, fluorescence, CHO-OTR cells, Fluo-8 calcium; Oxytocin receptor (Homo sapiens), P30559; Fluo-8 calcium fluorescence; normalized: DMSO 0%, oxytocin 100%; activation, % at 3 µM; 320,000 tested, 0.32% active; AID 2435, 2010;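 active means activation above the mean of all tested compounds plus 3 SD, cutoff set per screening run, cut at about 20% in these data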;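 further: peak over basal fluorescence ratio from a 100 s FLIPR kinetic read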
Target sequence (P30559 whole entry, looked up): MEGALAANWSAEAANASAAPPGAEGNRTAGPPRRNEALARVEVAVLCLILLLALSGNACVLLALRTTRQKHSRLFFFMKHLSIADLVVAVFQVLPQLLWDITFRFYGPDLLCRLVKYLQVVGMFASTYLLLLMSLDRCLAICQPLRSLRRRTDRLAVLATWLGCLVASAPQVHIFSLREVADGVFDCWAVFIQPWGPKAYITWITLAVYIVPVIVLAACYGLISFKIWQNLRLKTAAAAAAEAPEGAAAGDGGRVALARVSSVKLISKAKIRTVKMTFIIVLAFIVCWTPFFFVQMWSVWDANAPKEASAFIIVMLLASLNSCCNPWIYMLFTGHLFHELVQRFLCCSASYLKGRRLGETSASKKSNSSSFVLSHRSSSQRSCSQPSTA
OX1R antag-1: antagonists of human orexin 1 receptor (OX1R); inhibition, % at 6.6 µM; 330,000 tested, 1.8% active; OX1R-expressing cells, FRET antagonist read-out; AID 485270, 2010; in the data active means inhibition mostly above about 38%, no sharp cut-off; inactive means mostly below about 40%;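 further: 0% = agonist challenge alone and 100% = reference antagonist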
OX1R antag-2: OX1R (HCRTR1) antagonists, primary screen, fluorescence, CHO/OX1R cells, Fluo-8 calcium, orexin A. Orexin/Hypocretin receptor type 1 (Homo sapiens), O43613. Fluo-8 calcium fluorescence. inhibition, % at 5 µM. 330,000 tested, 0.43% active;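 active means inhibition above its plate's threshold, mean inhibition of all tested compounds on the plate plus 3 SD, cut at about 37% in these data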;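 further: 0% = orexin A challenge wells and 100% = SB-334867-A antagonist wells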
V1aR counter: agonists of human V1a receptor, primary screen, counter-screen for OXTR agonist project, fluorescence, CHO-V1R cells; activation, % at 3 µM; Vasopressin V1a receptor (Homo sapiens), P37288; Fluo-8 calcium fluorescence, agonist mode; 0% DMSO, 100% 3 nM vasopressin; 320,000 tested, 0.25% active;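 active means activation above the mean activation of all tested compounds plus 3 SD, per screening run, cut at about 20% in these data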;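 further: signal is peak over basal fluorescence ratio across a 100 second FLIPR read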
OXTR potentiate: human OXTR potentiators, primary screen, fluorescence, CHO-OTR cells, Fluo-8 calcium; 320,000 tested, 0.061% active; activation, % at 3 µM; AID 2445, 2010; Oxytocin receptor (Homo sapiens), P30559; Fluo-8 calcium fluorescence, potentiator mode; 0% = oxytocin EC15, 100% = EC100;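 active means activation above that plate's cutoff, the mean activation of tested compounds plus 3 SD, cut at about 6.6% in these data, passing the limit was not always enough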;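 further: 100% uses oxytocin at 75 nM as the full agonist control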
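assay system = CHO-OTR cells, human receptor | schedule = compound 6 min at room temperature before oxytocin, 100 s read | detection = Fluo-8 intracellular calcium fluorescence, ex 470-495, em 515-575 nm | evaluation = normalized max/min fluorescence ratio, % activation | control set = EC15 oxytocin alone as 0%, 75 nM oxytocin (EC100) as 100%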
CHO parental Ca: ATP-evoked calcium signal inhibitors, parental CHO, primary screen, counter-screen for OX1R antagonist project, cell-based, fluorescence, Fluo-8 calcium dye. parental CHO-K1, ATP-induced calcium, Fluo-8 fluorescence. inhibition, % at 5.6 µM. 330,000 tested, 0.63% active;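 active means inhibition above that plate's mean sample inhibition plus 3 SD, cut at about 26% in these data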;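 further: 0% = ATP-challenged DMSO wells and 100% = DMSO wells without ATP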
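test system = CHO parental line | reagent = ATP stimulus | measured by = intracellular calcium via Fluo-8 no-wash fluorescent dye | control set = ATP and no-ATP DMSO wells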
Active calls of the source: *. The list is not random: actives were taken first. Their share in the collection is about 2.6%.

Screening COc1ccc(-n2c(C)cc(C(=O)CCl)c2C)cc1 returned OXTR ag -2, OX1R antag-1 23, OX1R antag-2 -1, V1aR counter 0, OXTR potentiate 1 and CHO parental Ca -6.
`NC(=O)CSc1nnc(-c2ccccn2)n1Cc1ccco1` gave OXTR ag 1, OX1R antag-1 14, OX1R antag-2 -14, V1aR counter 2, OXTR potentiate 2 and CHO parental Ca -24.
COc1ccc(CNC(=O)CSc2nc(SC)ns2)cc1 was read as OXTR ag -1, OX1R antag-1 11, OX1R antag-2 -21, V1aR counter -1, OXTR potentiate -8 and CHO parental Ca 98*.
O=C(O)c1ccc(C(=O)c2ccc3c(c2)C(=O)N(Cc2ccco2)C3=O)cc1 was read as OXTR ag 0, OX1R antag-1 50*, OX1R antag-2 -14, V1aR counter 1, OXTR potentiate -11 and CHO parental Ca 4.
Screening O=C(Cn1ncc(N2CCOCC2)c(Cl)c1=O)c1ccc(Cl)cc1 returned OXTR ag -1, OX1R antag-1 7, OX1R antag-2 -3, V1aR counter 0, OXTR potentiate -7 and CHO parental Ca -11.
`CN(CCCC(=O)O)S(=O)(=O)c1ccc2c(c1)C(=O)c1cc(S(=O)(=O)N(C)CCCC(=O)O)ccc1-2` gave OXTR ag 1, OX1R antag-1 51*, OX1R antag-2 -6, V1aR counter 1, OXTR potentiate -5 and CHO parental Ca -5.
`O=[N+]([O-])c1ccc(N2CCOCC2)cc1O` gave OXTR ag 1, OX1R antag-1 42*, OX1R antag-2 -5, V1aR counter 2, OXTR potentiate -3 and CHO parental Ca -11.
For Cc1cccc(N2CCN(C(=O)Cn3sc4nc(C)cc(C)c4c3=O)CC2C)c1 (centres undefined) the results were OXTR ag 15, OX1R antag-1 5, OX1R antag-2 40, V1aR counter 16, OXTR potentiate -7 and CHO parental Ca 36*.
`O=C(CC1Sc2ccccc2NC1=O)NCc1ccc(Cl)cc1` (centres undefined) gave OXTR ag 0, OX1R antag-1 25, OX1R antag-2 -18, V1aR counter -1, OXTR potentiate -4 and CHO parental Ca -9.
`C[C@H](CO)N1C[C@H](C)[C@@H](CN(C)C(=O)Nc2ccc3c(c2)OCO3)Oc2ccc(NS(=O)(=O)c3ccccc3)cc2C1=O` gave OXTR ag 1, OX1R antag-1 8, OX1R antag-2 0, V1aR counter 0, OXTR potentiate 2 and CHO parental Ca -8.
For CCNC(=S)N(Cc1ccc2c(c1)OCO2)C1CC(=O)N(c2ccc(OC)cc2)C1=O (centres undefined) the results were OXTR ag 3, OX1R antag-1 16, OX1R antag-2 1, V1aR counter 3, OXTR potentiate -17 and CHO parental Ca -13.
COc1ccc(N)c2c1C(=O)c1ccccc1C2=O was read as OXTR ag -2, OX1R antag-1 70*, OX1R antag-2 8, V1aR counter -1, OXTR potentiate -2 and CHO parental Ca 10.
C=CC(COCc1ccccc1)N(C(=O)OC(C)(C)C)S(=O)(=O)c1ccccc1Br (centres undefined) was read as OXTR ag 0, OX1R antag-1 38, OX1R antag-2 -7, V1aR counter 0, OXTR potentiate -6 and CHO parental Ca -10.
Screening COCCCNC(=O)/C(C#N)=C/c1c(N2CCN(C)CC2)nc2ccccn2c1=O returned OXTR ag 0, OX1R antag-1 47*, OX1R antag-2 -19, V1aR counter 1, OXTR potentiate -13 and CHO parental Ca -7.
For COc1ccccc1C(=O)NCCn1ccc2ccccc21 the results were OXTR ag -2, OX1R antag-1 70*, OX1R antag-2 -1, V1aR counter -2, OXTR potentiate -20 and CHO parental Ca -27.
